Results on 47 compounds are retold here after ChEMBL document CHEMBL2034867, “S-Farnesyl-Thiopropionic Acid (FTPA) Triazoles as Potent Inhibitors of Isoprenylcysteine Carboxyl Methyltransferase” (ACS Med Chem Lett, 2012).

Experiment [1] addresses T1, Protein-S-isoprenylcysteine O-methyltransferase (Homo sapiens, UniProt O60725). As to the kind of experiment: Inhibition of ICMT in cell free system.
Experiment [2] addresses T1, Protein-S-isoprenylcysteine O-methyltransferase. Kind of experiment: Specific activity at ICMT at 10 uM relative to AFC. In outline:
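Single-point vapor diffusion assay at 10 μM inhibitor. Icmt specific activity is expressed as percent of the no-inhibitor AFC control.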

Experiment [3] in a line: Cytotoxicity against human PA-TU-8902 cells after 5 days by MTT assay. It counts as functional, cell-based. The conditions noted are these: PaTu 8902, 120 h.
For experiment [4], the system named is MEF. As to the kind of experiment: Cytotoxicity against icmt-positive MEF cells after 5 days by MTT assay. It counts as functional, cell-based. The conditions noted are these: Mus musculus, 120 h. In a few lines:
(§1)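 MEFs from Icmt+/+ or Icmt–/– animals were seeded at 1000 cells/well in DMEM with 10% FBS for 24 h. Medium was then changed to DMEM with 5% FBS containing compound at various concentrations, or 0.1% DMSO. After 5 days, MTT (5 mg/mL) was added for 4 h at 37 °C. Medium was removed, formazan dissolved in DMSO, and absorbance read at 590 nm.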
For orientation: Formazan colour is commonly taken as a measure of viable cells.

Experiment [5] deals with T1, Protein-S-isoprenylcysteine O-methyltransferase. As to the kind of experiment: Inhibition of Icmt-mediated GFP-K-Ras membrane localization in human Jurkat T cells at 10 uM after 24 hrs by fluorescent microscopic analysis. It counts as cell-based. In a few lines:
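Jurkat T cells (E6.1) were transfected with GFP-K-Ras and treated for 24 h with compound, vehicle, or 25 μM simvastatin. Cells were placed on poly-L-lysine-coated coverslips (100 μg/mL) and fixed in 3.7% formaldehyde for 10 min. GFP localization was scored by fluorescence microscopy in random fields of 100 cells as normal membrane, partial mislocalization or complete mislocalization.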

For experiment [6], the system named is MEF. As to the kind of experiment: Cytotoxicity against icmt-double mutant MEF cells after 5 days by MTT assay. It counts as cell-based. The conditions noted are these: Mus musculus, 120 h. In a few lines: as §1

Active and inactive are the calls of the source. The rule behind the calls is not given here. Where only a bound is given, the exact number is not on record here.

T1 sequence (O60725 whole entry): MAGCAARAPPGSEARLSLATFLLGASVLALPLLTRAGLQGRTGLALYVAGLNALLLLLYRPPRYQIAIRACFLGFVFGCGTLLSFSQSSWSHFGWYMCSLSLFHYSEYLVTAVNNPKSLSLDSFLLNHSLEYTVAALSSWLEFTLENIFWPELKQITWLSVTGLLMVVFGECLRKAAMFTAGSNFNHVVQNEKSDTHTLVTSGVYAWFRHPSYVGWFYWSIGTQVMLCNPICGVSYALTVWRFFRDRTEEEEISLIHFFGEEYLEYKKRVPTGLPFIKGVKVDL

In experiment [1], `CC(C)=CC/C(=C\CSC[C@H](NC(=O)c1ccccc1Oc1ccccc1)C(=O)O)CCc1ccc(-c2ccccc2)cc1` had an IC50 of 2.5 µM. This counts as single-digit micromolar.

For `CC(C)=CCC/C(C)=C/CC/C(C)=C/Cc1cn(CCCC(=O)O)nn1`, the Activity in experiment [2] is 83%.

In the case of `COC(=O)CCSC/C=C(\C)CCn1cc(Cc2ccccc2)nn1`, the Activity in experiment [2] worked out at 80%.

Compound `CC(C)=CCC/C(C)=C/CC/C(C)=C/Cc1cn(CC(=O)O)nn1` showed an Activity in experiment [2] of 65%.

`C/C(=C\CSCCC(=O)O)CCn1cc(-c2cccc3ccccc23)nn1`: the Activity in experiment [2] was 77%.

`COC(=O)CCSC/C=C(\C)CCn1cc(-c2ccc(C(C)(C)C)cc2)nn1` showed an Activity in experiment [2] of 84%.

In turn, `C/C(=C\CSCCC(=O)O)CCn1cc(CCc2ccccc2)nn1` had an Activity in experiment [2] of 75%.

Consider `C/C(=C\CSCCC(=O)O)CCn1cc(CCc2ccc(-c3ccc(F)cc3)cc2)nn1`, for which the Activity in experiment [2] came out at 42%.

Take `C/C(=C\CSCCC(=O)O)CCn1cc(-c2ccccc2)nn1`: the Activity in experiment [2] amounted to 88%.

Consider `COC(=O)CCSC/C=C(\C)CCn1cc(-c2ccsc2)nn1`, for which the Activity in experiment [2] was 82%.

Turning to `COC(=O)CCSC/C=C(\C)CCn1cc(-c2ccccc2)nn1`, in experiment [2], the Activity turned out to be 89%.

Turning to `CC(C)=CCC/C(C)=C/CCc1cn(CCC(=O)O)nn1`, the Activity in experiment [2] was found to be 75%.

In experiment [2], `COC(=O)CCSC/C=C(\C)CCn1cc(CCc2ccc(-c3ccccc3)cc2)nn1` registered an Activity of 14%. Further, the IC50 was 8 µM in experiment [3], 33 µM in the experiment on MEF [4], 0.8 µM in experiment [1] and above 100 µM in the experiment on MEF [6]. Besides, the inhibition entry in experiment [5] was “Active”.

In experiment [2], `CC(C)=CCC/C(C)=C/CC/C(C)=C/Cc1cn(CCC(=O)O)nn1` registered an Activity of 53%.

On to `COC(=O)CCSC/C=C(\C)CCn1cc(CCc2ccccc2-c2ccccc2)nn1`, for which the Activity in experiment [2] came out at 74%.

`COC(=O)CCSC/C=C(\C)CCn1cc(-c2cccc3ccccc23)nn1` came in with an Activity in experiment [2] of 82%. For the same compound, the results for the IC50 in the experiment on MEF [4] and in the experiment with MEF [6] were 96 µM and above 100 µM, respectively.

In experiment [2], `COC(=O)CCSC/C=C(\C)CCn1cc(CCc2ccc(-c3ccc(-c4ccccc4)cc3)cc2)nn1` displayed an Activity of 79%.

In experiment [2], `COC(=O)CCSC/C=C(\C)CCn1cc(CCc2ccc(-c3ccc(F)cc3)cc2)nn1` returned an Activity of 28%.

`C/C(=C\CSCCC(=O)O)CCn1cc(CCc2cccc(-c3ccccc3)c2)nn1`: the Activity in experiment [2] amounted to 74%.

`COC(=O)CCSC/C=C(\C)CCn1cc(COc2ccc(-c3ccccc3)cc2)nn1` registered an Activity in experiment [2] of 67%.

In experiment [2], `CCCCCc1cn(CC/C(C)=C/CSCCC(=O)OC)nn1` returned an Activity of 76%.

With `C/C(=C\CSCCC(=O)O)CCn1cc(CCc2ccc(-c3ccccc3)cc2)nn1`, in experiment [2], the Activity worked out at 43%.

Turning to `COC(=O)CCSC/C=C(\C)CCn1cc(CCc2ccc(-c3cccc(C#N)c3)cc2)nn1`, the Activity in experiment [2] came to 30%.

`C/C(=C\CSCCC(=O)O)CCn1cc(Cc2ccccc2)nn1`: the Activity in experiment [2] came to 82%.

In experiment [2], `C/C(=C\CSCCC(=O)O)CCn1cc(-c2ccsc2)nn1` showed an Activity of 80%.

In experiment [2], `C/C(=C\CSCCC(=O)O)CCn1cc(CCc2ccc(-c3cccs3)cc2)nn1` registered an Activity of 63%.

For the compound `C/C(=C\CSCCC(=O)O)CCn1cc(-c2ccc(C(C)(C)C)cc2)nn1`, the Activity in experiment [2] was determined as 88%.

In experiment [2], `COC(=O)CCSC/C=C(\C)CCn1cc(COc2ccccc2)nn1` came in with an Activity of 89%.

Regarding `C/C(=C\CSCCC(=O)O)CCn1cc(CCOC2CCCCO2)nn1` (centres undefined), in experiment [2], the Activity was determined as 90%. Besides, the IC50 in experiment [1] was above 100 µM.

`C/C(=C\CSCCC(=O)O)CCn1cc(COc2ccc(-c3ccccc3)cc2)nn1`: the Activity in experiment [2] came to 75%.

With `COc1ccc(-c2cn(CC/C(C)=C/CSCCC(=O)O)nn2)cc1`, the Activity in experiment [2] was 87%.

For `CCCCCc1cn(CC/C(C)=C/CSCCC(=O)O)nn1`, the Activity in experiment [2] was 77%.

For the compound `CC(C)=CCC/C(C)=C/CCc1cn(CCCC(=O)O)nn1`, the Activity in experiment [2] was found to be 90%.

In the case of `COC(=O)CCSC/C=C(\C)CCn1cc(CCOC2CCCCO2)nn1` (centres undefined), the Activity in experiment [2] worked out at 80%.

The compound `COC(=O)CCSC/C=C(\C)CCn1cc(-c2ccc(OC)cc2)nn1` came in with an Activity in experiment [2] of 91%.

Consider `C/C(=C\CSCCC(=O)O)CCn1cc(COc2ccccc2)nn1`, for which the Activity in experiment [2] was 89%.

For `C/C(=C\CSCCC(=O)O)CCn1cc(CCc2ccc(-c3cccc(C#N)c3)cc2)nn1`, in experiment [2], the Activity was determined as 74%.

With `COC(=O)CCSC/C=C(\C)CCn1cc(CCC(C)C)nn1`, the Activity in experiment [2] worked out at 77%.

Take `CC(C)=CCC/C(C)=C/CC/C(C)=C/CSc1ccccc1C(=O)O` [SALIRASIB]: inhibition in experiment [1] was half-maximal at 25.5 µM (IC50).

Turning to `COC(=O)CCSC/C=C(\C)CCn1cc(CC/C=C(\C)CCC=C(C)C)nn1`, the Activity in experiment [2] worked out at 59%.

The compound `COC(=O)CCSC/C=C(\C)CCn1cc(CCc2cccc(-c3ccccc3)c2)nn1` came in with an Activity in experiment [2] of 65%. Besides, the IC50 is 55 µM with MEF [4], 29 µM in experiment [1] and above 100 µM in the experiment with MEF [6].

Turning to `COC(=O)CCSC/C=C(\C)CCn1cc(CCc2ccc(-c3cccs3)cc2)nn1`, the Activity in experiment [2] came out at 57%.

For `C/C(=C\CSCCC(=O)O)CCn1cc(CCC(C)C)nn1`, the Activity in experiment [2] was found to be 72%.

On to `CCCCCCCCCCc1cn(CC/C(C)=C/CSCCC(=O)OC)nn1`, for which the Activity in experiment [2] was determined as 67%.

Turning to `COC(=O)CCSC/C=C(\C)CCn1cc(CCc2ccccc2)nn1`, the Activity in experiment [2] was 69%. For the same compound, the IC50 in experiment [1] was found to be 41 µM.

Take `CC(C)=CCC/C(C)=C/CC/C(C)=C/CCc1cn(CCC(=O)O)nn1`: the Activity in experiment [2] turned out to be 69%.

In experiment [2], `CC(C)=CCC/C(C)=C/CC/C(C)=C/Cc1cn(CCCCC(=O)O)nn1` registered an Activity of 73%.

One may read the IC50 as the concentration that inhibits the measured activity by half. A low value points to higher potency.
